# Assay outcomes (PubChem)
# Most compounds without a hit are left out; they make up all but 6.4% or so of the library.
# HUVEC inhibit: human endothelial cell proliferation inhibition; 86,000 tested, 1.1% active; AID 648; HUVEC proliferation, CellTiter-Glo luminescence, 72 h; active compounds read low; viability, % at 10 µM (by protocol);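 active = viability at or below 30%; inactive = viability above 30%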;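 also: 100% = median luminescence of DMSO-only cell control wells on each plate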
# E coli WT exp: blocks growth of wild type E. coli BW25113; OD600 absorbance; growth inhibition, % at 100 µM; 98,000 tested, 0.15% active; AID 710;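 active = growth inhibition above about 50% at one test dose, limit read from the data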;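 also: growth measured after 20 h incubation at 37 °C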
# Lung fibro prol: blocks proliferation of human lung fibroblasts; LL 47 human lung fibroblast viability, ATP luminescence; active compounds read low; 85,000 tested, 1.1% active; viability, % at 10 µM;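 active = viability at or below 50% in the single dose screen; inactive = viability above 50%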;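 also: compound exposure lasted 72 h before the ATP readout; 100% = median luminescence of untreated cell-only wells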
#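 Material: human LL 47 lung fibroblast cells; quantity: 1,150 cells/well; medium: IMEM plus 15% FBS; doses: 0.1% DMSO in all compound wells; timing: overnight attachment after seeding, then 72 h compound exposure at 37 °C; detection: CellTiter-Glo luminescence; measure: % viability of median cell-only signal; controls: cell-only wells, no compound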
# Jurkat viability: cytotoxicity toward Jurkat cells; Jurkat E6.1 viability, ATP luminescence, 48 h; inhibition, % at 4 µM; 56,000 tested, 1.2% active; AID 463;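 active = inhibition above the mean inhibition of all tested compounds plus 3 SD, cut at about 28% in these data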
# Ecoli tolC: E. coli tolC mutant growth inhibition. E. coli BW25113 tolC mutant growth, OD615. growth inhibition, % at 10 µM (by protocol). 65,000 tested, 2.2% active. AID 573;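 active = growth inhibition at or above a cutoff equal to the mean over every tested compound plus 3 SD, cut at about 60% in these data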;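 also: growth measured after 20 h incubation at 37 °C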
#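 Test system: E. coli BW25113 ΔtolC::kan bacteria | Medium: Kanamycin-containing LB broth (50 µg/mL) | Dosing: One dose of 10 µM final | Times: 20 h incubation with compound, 37 °C | Detection: Optical density read at 615 nm | Read-out basis: Percent growth inhibition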
# H69AR growth 86K: growth inhibitors of human H69AR lung tumor cells | 85,000 tested, 6% active | AID 598 | H69AR lung tumor viability, ATP luminescence, 72 h; active compounds read low | viability, % at 10 µM;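 active = viability at or below 40%; inactive = viability above 40%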;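 also: multidrug resistant small cell line overexpressing MRP-1 efflux transporter; 100% = mean luminescence of untreated control wells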
# The depositor's hits bear a star; x = not tested or not shown.
SMILES,HUVEC inhibit,E coli WT exp,Lung fibro prol,Jurkat viability,Ecoli tolC,H69AR growth 86K
Cc1nc(SCC#N)c2c3c(sc2n1)CCC3,102,-14,95,-3,-8,95
Cn1c(=O)c2c(nc(NCc3ccc4c(c3)OCO4)n2Cc2ccccc2)n(C)c1=O,89,-12,97,x,16,29*
Cc1ccc(-c2noc(CCC(=O)N3CCN(c4cccc(C(F)(F)F)c4)CC3)n2)cc1,92,-1,99,-1,64*,94
Cc1ccc(C(=O)Nc2sc3c(c2C(=O)NCc2ccco2)CCCC3)cc1,44,-3,96,x,x,11*
CCCOc1ccc2ccccc2c1/C=N/n1c(C)nnc1-n1nc(C)cc1C,54,5,55,82*,12,24*
COc1cc(C)c(Cl)cc1S(=O)(=O)NCc1ccco1,94,0,108,-6,9,92
Cc1ccc2nc(/C(C#N)=C\c3ccc(N4CCCCC4)c([N+](=O)[O-])c3)[nH]c2c1,106,-13,98,x,x,18*
Cc1c(NC(=S)N/N=C/c2cccc(O)c2)c(=O)n(-c2ccccc2)n1C,x,3,x,x,x,x
CCc1ccc(OCC(=O)Nc2ccc(S(=O)(=O)N3CCCC3)cc2)c(Br)c1,61,-12,104,x,x,30*
Cc1cc(/C=C(/C#N)c2cccc(F)c2)c(C)n1-c1cccnc1,90,-3,91,2,99*,64
Cc1ccc(-c2noc(CN(C(=O)c3cccc(Br)c3)C(C)C)n2)cc1,120,0,94,2,78*,92
Cc1csc2ncc(C(=O)Nc3ccccc3F)c(=O)n12,81,x,93,1,11,71
CCC1(C)N=C(c2ccc3c(c2)OCO3)CC(c2ccccc2O)N1 (centres undefined),25*,13,54,x,x,2.1*
COc1cc(OC)c(-c2nc3cnccc3n2C)cc1OC,96,7,107,-2,-19,99
COCCN1C(=O)c2oc3ccccc3c(=O)c2C1c1cccc(O)c1 (centres undefined),100,-3,98,-12,-9,88
O=C(CCC1CCCC1)NCCCN1CCOCC1,102,-6,109,3,-13,107
COc1ccccc1-c1cc(C(=O)NCc2ccc(Cl)cc2)no1,85,-3,113,8,-4,86
O=C(CSc1nc2ccccc2c(=O)n1CCC(=O)N1CCCCC1)NCc1ccccc1,92,6,101,-6,6,70
COc1cc(C2Sc3ccccc3NC3=C2C(=O)OC3)cc(OC)c1OC (centres undefined),72,x,81,x,x,14*
Cc1cc(C)c(S(=O)(=O)N(CC(=O)O)CC(=O)O)c(C)c1,100,-3,95,x,x,99
N#CC(c1ccccc1)c1ccc2c(C(F)(F)F)cc(C(F)(F)F)nc2n1 (centres undefined),63,-1,39*,x,x,24*
CCCCOc1ccc(C2OC34CCCCC3C(C#N)(C#N)C2(C#N)C(=N)O4)cc1 (centres undefined),84,5,88,x,x,43
CCn1c(CNc2ccc(Cl)cc2)nnc1SCC(=O)OC1CCCCC1,82,x,92,x,x,90
C=CCn1cnc2c(c1=O)c1nc3ccccc3nc1n2/N=C/c1cccc(OC)c1,49,x,92,7,32,22*
Cc1ccc2cc(C)c(N3CCN(c4ccccn4)CC3)nc2c1,106,-21,108,9,26,101
SMILES,HUVEC inhibit,E coli WT exp,Lung fibro prol,Jurkat viability,Ecoli tolC,H69AR growth 86K
Cc1cc(NC(=O)CCSc2nc(-c3ccco3)cc(C(F)(F)F)n2)no1,82,-7,103,x,x,69
O=C(NCc1ccc(F)cc1)c1cc(-c2ccco2)on1,99,0,91,-6,-9,96
O=C(N/N=C/c1ccc([N+](=O)[O-])s1)c1ccccc1Br,62,9,63,x,x,16*
O=C(NCc1ccco1)c1ccc(Cn2c(=O)c3ccccc3n(Cc3ccc(Cl)cc3)c2=O)cc1,70,-13,69,x,x,23*
CCCn1c(N2CCN(S(=O)(=O)Cc3ccccc3)CC2)nc2ccccc21,77,4,57,7,-11,39*
CCOc1ccccc1-c1nc(-c2ccc(NC(=O)c3ccc(Br)o3)cc2)no1,54,-2,74,3,7,55
Cc1cccc(N2CCN(C(=O)C(Cc3ccccc3)n3cccc3)CC2)c1C (centres undefined),94,-27,93,x,x,23*
Cc1ccc(-n2ncc3c(NCC4CCCO4)ncnc32)c(C)c1 (centres undefined),x,6,x,5,-2,x
Cc1c(Cl)cccc1Nc1nc(N)nc(CSCCO)n1,89,3,102,10,4,4.3*
CCCc1nnc2n1N=C(c1ccc(OC)c(OC)c1)CS2,84,6,73,-4,6,79
Cc1cc(NC(=O)CSC2=NCCS2)no1,102,3,106,3,-4,98
CCOC(=O)c1cc2c(n(-c3ccccc3)c1=O)CC(C)(C)CC2=O,87,1,89,2,-25,36*
CC(C)Oc1ccc(C(=O)Nc2ccccc2N2CCCC2)cc1,111,-1,88,x,x,32*
COCCn1c(N)c(C(=O)NCC2CCCO2)c2nc3ccccc3nc21 (centres undefined),72,-4,91,x,6,58
O=C(CCl)N(c1ccccc1)c1c[nH]c2ccccc12,6.9*,10,1.7*,x,x,0.4*
CCn1cc(C(=O)NCc2cccc(F)c2)c(=O)c2cc(F)c(N3CCN(C(=O)c4ccco4)CC3)cc21,63,91*,89,x,x,16*
Cc1cc(C)c(C#N)c(SCC(=O)OC2CCCCC2)n1,100,-9,101,2,73*,90
Oc1ccc(CN2CCc3ccccc3C2)c2cccnc12,44,62*,13*,x,x,38*
COc1ccc(S(=O)(=O)N2CCC(C(=O)N3CCCC3)CC2)cc1Cl,96,8,91,1,16,86
Cc1cc(C)n(-c2nc3c(c(=O)[nH]c(=O)n3C)n2CC(O)COc2ccc(Cl)cc2Cl)n1 (centres undefined),48,x,72,x,x,13*
Cc1[nH]n(-c2ccc([N+](=O)[O-])cc2)c(=O)c1C=NCCN1CCN(C(=O)c2ccc(Br)cc2)CC1,66,-11,71,x,x,40*
O=C(NCc1ccco1)c1cnn2c1NC(c1ccc(Br)cc1)CC2C(F)(F)F (centres undefined),97,3,100,-1,68*,96
CCc1c(C)c(C#N)c2nc3ccccc3n2c1NCC1CCCO1 (centres undefined),104,1,100,x,x,32*
CC1CC(C)CN(c2nc3c(c(=O)[nH]c(=O)n3C)n2CCCSc2nc3ccccc3s2)C1 (centres undefined),74,x,87,0,-14,95
CCOc1ccc2nc(NC(=O)C(CC)Sc3nc(C)cc(=O)[nH]3)sc2c1 (centres undefined),84,-2,117,-4,67*,100
Cc1c(C(=O)OCC(C)C)[nH]c2c1C(=O)CC(c1ccco1)C2 (centres undefined),44,-8,51,99*,50,17*
COc1ccc(OC)c(C(=O)c2oc3ccccc3c2NC(C)=O)c1,88,4,x,4,1,22*
COc1ccc(/C=C/C(=O)NC(=S)NNC(=O)Cc2cccs2)cc1,x,-7,x,x,x,x
CCCSc1nc(C)c2cc(C)cc(C)c2n1,104,4,80,x,x,95
